Experiment [1] deals with Receptor-type tyrosine-protein kinase FLT3 (Homo sapiens) (UniProt P36888). As to the kind of experiment: Inhibition of FLT3 at 10 uM by HTRF assay relative to control. An outline of the steps:
(§1)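 HTRF kinase assay, one panel of kinases. Inhibitor stock 50 µM in 100% DMSO; tested at 10 µM. ATP and substrate at final levels near Km. Final buffer: 50 mM Hepes/NaOH pH 7.4, 40 µM Na3VO4, 0.005% Tween-20, 1 mM DTT, MnCl2 or MgCl2 at kinase-dependent levels. Started by adding ATP/substrate. Reaction run at room temperature, time varied by kinase. Detection mix in 50 mM Hepes pH 7.4, 0.1% BSA, 150 mM KF, incubated ≥1 h at room temperature. Activity expressed as % of uninhibited control; n=2.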
In general terms: TR-FRET usually uses a lanthanide donor and a delayed reading to cut background.

The target of experiment [2] is Vascular endothelial growth factor receptor 1 (Homo sapiens) (UniProt P17948). As to the kind of experiment: Inhibition of FLT1 at 10 uM by HTRF assay relative to control. An outline of the steps:
as §1

The target of experiment [3] is T1, Ephrin type-B receptor 4 (Homo sapiens) (UniProt P54760).
T1 sequence (whole entry): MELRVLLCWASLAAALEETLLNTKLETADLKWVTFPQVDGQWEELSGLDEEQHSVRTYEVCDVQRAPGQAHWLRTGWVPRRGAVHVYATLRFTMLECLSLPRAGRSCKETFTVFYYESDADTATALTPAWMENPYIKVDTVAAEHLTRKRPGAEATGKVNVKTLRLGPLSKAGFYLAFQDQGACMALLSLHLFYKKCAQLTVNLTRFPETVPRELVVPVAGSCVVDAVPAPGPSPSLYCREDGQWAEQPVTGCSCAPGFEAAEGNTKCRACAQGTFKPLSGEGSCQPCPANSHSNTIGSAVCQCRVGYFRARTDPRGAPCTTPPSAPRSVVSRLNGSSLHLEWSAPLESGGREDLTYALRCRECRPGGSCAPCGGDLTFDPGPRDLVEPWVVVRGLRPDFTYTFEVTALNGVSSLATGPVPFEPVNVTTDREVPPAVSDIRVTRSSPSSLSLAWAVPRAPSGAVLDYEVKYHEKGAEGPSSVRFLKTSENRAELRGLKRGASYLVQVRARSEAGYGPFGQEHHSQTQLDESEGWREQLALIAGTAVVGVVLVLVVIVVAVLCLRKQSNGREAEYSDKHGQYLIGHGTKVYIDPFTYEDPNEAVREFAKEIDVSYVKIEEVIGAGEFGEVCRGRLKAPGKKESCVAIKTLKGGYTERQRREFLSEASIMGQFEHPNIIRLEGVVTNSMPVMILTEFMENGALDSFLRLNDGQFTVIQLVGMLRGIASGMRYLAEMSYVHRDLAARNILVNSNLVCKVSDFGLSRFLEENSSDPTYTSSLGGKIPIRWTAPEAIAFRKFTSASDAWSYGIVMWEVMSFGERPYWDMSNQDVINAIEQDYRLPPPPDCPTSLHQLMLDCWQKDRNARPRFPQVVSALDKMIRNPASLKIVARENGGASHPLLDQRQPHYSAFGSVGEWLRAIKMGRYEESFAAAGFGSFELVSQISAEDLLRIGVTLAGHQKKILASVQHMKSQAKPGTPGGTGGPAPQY
As to the kind of experiment: Inhibition of EphB4 at 10 uM by HTRF assay relative to control. Summed up: as §1

The target of experiment [4] is Epidermal growth factor receptor (Homo sapiens) (UniProt P00533). As to the kind of experiment: Inhibition of EGFR at 10 uM by HTRF assay relative to control. Summed up:
as §1

The target of experiment [5] is Mitogen-activated protein kinase 14 (Homo sapiens) (UniProt Q16539). As to the kind of experiment: Inhibition of p38alpha at 10 uM by HTRF assay relative to control. An outline of the steps:
as §1

Experiment [6] addresses Mitogen-activated protein kinase 9 (Homo sapiens) (UniProt P45984). As to the kind of experiment: Inhibition of JNK2 at 10 uM by HTRF assay relative to control. Summed up:
as §1

Experiment [7] concerns the target MAP kinase-activated protein kinase 2 (Homo sapiens) (UniProt P49137). As to the kind of experiment: Inhibition of MAPKAPK2 at 10 uM by HTRF assay relative to control. An outline of the steps: as §1
Experiment [8] concerns the target T2, Calcium/calmodulin-dependent protein kinase type IV (Homo sapiens) (UniProt Q16566).
T2 sequence (whole entry): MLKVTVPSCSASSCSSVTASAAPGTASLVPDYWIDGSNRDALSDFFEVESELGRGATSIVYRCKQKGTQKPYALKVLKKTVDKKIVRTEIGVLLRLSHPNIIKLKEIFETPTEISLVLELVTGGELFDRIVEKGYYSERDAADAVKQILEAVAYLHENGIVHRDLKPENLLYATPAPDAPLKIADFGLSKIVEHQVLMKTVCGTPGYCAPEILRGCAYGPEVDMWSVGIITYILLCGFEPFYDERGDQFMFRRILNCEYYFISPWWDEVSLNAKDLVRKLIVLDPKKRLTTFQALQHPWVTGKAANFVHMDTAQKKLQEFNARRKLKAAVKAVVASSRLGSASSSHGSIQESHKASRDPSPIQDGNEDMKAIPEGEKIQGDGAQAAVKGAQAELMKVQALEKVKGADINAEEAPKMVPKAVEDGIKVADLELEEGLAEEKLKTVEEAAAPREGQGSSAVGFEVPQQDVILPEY
As to the kind of experiment: Inhibition of CaMK4 at 10 uM by HTRF assay relative to control. Summed up:
as §1

The target of experiment [9] is Calcium/calmodulin-dependent protein kinase type II subunit alpha (Homo sapiens) (UniProt Q9UQM7). As to the kind of experiment: Inhibition of CaMK2alpha at 10 uM by HTRF assay relative to control. An outline of the steps:
as §1

The target of experiment [10] is Protein kinase C gamma type (Homo sapiens) (UniProt P05129). As to the kind of experiment: Inhibition of PKCgamma at 10 uM by HTRF assay relative to control. An outline of the steps:
as §1

Experiment [11] deals with Protein kinase C alpha type (Homo sapiens) (UniProt P17252). As to the kind of experiment: Inhibition of PKCalpha at 10 uM by HTRF assay relative to control. An outline of the steps:
as §1

In experiment [12] the target is Focal adhesion kinase 1 (Homo sapiens) (UniProt Q05397). As to the kind of experiment: Inhibition of FAK at 10 uM by HTRF assay relative to control. Summed up: as §1
For experiment [13], the target named is Platelet-derived growth factor receptor beta (Homo sapiens) (UniProt P09619). As to the kind of experiment: Inhibition of PDGFRbeta at 10 uM by HTRF assay relative to control. Summed up:
as §1

For experiment [14], the target named is Vascular endothelial growth factor receptor 2 (Homo sapiens) (UniProt P35968). As to the kind of experiment: Inhibition of KDR at 10 uM by HTRF assay relative to control. Summed up:
as §1

Experiment [15] addresses 3-phosphoinositide-dependent protein kinase 1 (Homo sapiens) (UniProt O15530). As to the kind of experiment: Inhibition of PDK1 at 10 uM by HTRF assay relative to control.

Mitogen-activated protein kinase 9 (Homo sapiens), sequence (P45984 whole entry, looked up): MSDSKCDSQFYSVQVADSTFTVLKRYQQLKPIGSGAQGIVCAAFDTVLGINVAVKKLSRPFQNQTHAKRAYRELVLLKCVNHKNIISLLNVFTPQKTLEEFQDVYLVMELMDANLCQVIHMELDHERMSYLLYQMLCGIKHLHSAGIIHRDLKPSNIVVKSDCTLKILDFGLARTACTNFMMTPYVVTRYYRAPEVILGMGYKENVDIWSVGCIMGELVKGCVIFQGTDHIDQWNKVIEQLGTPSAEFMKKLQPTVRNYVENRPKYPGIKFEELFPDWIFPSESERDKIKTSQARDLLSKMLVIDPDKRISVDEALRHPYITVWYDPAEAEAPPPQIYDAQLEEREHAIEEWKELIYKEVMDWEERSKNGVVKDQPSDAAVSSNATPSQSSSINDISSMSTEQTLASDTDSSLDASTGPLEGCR
Focal adhesion kinase 1 (Homo sapiens), sequence (Q05397 2-1052 limits assumed): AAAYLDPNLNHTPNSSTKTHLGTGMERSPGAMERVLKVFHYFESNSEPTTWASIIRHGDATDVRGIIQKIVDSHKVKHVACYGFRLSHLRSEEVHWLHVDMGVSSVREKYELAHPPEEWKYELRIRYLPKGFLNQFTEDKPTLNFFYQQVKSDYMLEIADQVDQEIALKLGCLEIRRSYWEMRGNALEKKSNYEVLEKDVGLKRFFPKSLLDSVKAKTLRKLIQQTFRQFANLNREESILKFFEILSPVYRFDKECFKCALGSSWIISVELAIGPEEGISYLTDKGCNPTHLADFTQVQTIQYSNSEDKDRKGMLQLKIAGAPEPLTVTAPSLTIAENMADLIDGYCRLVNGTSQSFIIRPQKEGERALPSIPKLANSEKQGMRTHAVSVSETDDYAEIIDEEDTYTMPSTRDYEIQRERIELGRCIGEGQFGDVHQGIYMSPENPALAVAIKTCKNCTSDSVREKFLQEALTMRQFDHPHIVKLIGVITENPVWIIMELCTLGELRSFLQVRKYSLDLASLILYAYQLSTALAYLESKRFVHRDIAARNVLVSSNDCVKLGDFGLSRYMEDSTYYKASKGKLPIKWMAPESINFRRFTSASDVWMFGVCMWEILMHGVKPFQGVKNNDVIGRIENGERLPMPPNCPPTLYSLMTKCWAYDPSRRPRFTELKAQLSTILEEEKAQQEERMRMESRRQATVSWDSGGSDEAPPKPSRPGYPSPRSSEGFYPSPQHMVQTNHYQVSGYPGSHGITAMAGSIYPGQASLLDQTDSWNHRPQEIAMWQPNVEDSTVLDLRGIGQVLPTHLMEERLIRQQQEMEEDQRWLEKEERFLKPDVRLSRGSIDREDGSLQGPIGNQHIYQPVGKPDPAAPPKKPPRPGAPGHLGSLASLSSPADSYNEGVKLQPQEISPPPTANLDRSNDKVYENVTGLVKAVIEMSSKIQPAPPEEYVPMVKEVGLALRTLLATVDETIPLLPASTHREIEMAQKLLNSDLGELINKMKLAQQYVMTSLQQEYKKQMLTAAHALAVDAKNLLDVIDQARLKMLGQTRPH
Platelet-derived growth factor receptor beta (Homo sapiens), sequence (P09619 whole entry): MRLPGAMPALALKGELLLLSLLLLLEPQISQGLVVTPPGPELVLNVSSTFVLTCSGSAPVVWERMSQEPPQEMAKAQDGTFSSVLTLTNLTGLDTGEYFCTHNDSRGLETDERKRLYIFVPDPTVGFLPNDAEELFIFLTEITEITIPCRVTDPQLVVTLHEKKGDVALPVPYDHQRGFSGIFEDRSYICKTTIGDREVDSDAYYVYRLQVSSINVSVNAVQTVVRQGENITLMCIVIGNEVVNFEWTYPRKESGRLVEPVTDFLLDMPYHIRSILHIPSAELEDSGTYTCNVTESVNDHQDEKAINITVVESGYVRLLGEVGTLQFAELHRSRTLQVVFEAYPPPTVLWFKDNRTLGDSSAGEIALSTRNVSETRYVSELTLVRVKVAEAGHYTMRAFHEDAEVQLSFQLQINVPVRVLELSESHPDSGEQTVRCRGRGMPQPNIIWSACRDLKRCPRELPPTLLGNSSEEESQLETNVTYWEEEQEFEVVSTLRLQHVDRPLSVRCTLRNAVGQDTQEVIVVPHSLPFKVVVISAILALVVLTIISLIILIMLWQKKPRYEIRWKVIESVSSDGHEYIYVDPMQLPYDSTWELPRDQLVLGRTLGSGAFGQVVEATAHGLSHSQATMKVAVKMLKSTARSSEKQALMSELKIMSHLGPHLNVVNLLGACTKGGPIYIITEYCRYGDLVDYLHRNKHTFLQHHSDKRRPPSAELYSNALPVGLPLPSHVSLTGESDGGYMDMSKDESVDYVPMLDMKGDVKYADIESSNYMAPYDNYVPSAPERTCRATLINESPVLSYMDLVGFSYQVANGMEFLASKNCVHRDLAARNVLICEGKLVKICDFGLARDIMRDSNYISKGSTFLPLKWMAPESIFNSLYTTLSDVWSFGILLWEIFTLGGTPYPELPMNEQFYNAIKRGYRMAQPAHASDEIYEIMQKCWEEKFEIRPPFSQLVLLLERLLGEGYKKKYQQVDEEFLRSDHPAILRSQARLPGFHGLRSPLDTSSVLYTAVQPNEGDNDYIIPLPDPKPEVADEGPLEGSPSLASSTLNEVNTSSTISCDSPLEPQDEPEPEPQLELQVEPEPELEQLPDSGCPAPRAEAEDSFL
Epidermal growth factor receptor (Homo sapiens), sequence (P00533 whole entry): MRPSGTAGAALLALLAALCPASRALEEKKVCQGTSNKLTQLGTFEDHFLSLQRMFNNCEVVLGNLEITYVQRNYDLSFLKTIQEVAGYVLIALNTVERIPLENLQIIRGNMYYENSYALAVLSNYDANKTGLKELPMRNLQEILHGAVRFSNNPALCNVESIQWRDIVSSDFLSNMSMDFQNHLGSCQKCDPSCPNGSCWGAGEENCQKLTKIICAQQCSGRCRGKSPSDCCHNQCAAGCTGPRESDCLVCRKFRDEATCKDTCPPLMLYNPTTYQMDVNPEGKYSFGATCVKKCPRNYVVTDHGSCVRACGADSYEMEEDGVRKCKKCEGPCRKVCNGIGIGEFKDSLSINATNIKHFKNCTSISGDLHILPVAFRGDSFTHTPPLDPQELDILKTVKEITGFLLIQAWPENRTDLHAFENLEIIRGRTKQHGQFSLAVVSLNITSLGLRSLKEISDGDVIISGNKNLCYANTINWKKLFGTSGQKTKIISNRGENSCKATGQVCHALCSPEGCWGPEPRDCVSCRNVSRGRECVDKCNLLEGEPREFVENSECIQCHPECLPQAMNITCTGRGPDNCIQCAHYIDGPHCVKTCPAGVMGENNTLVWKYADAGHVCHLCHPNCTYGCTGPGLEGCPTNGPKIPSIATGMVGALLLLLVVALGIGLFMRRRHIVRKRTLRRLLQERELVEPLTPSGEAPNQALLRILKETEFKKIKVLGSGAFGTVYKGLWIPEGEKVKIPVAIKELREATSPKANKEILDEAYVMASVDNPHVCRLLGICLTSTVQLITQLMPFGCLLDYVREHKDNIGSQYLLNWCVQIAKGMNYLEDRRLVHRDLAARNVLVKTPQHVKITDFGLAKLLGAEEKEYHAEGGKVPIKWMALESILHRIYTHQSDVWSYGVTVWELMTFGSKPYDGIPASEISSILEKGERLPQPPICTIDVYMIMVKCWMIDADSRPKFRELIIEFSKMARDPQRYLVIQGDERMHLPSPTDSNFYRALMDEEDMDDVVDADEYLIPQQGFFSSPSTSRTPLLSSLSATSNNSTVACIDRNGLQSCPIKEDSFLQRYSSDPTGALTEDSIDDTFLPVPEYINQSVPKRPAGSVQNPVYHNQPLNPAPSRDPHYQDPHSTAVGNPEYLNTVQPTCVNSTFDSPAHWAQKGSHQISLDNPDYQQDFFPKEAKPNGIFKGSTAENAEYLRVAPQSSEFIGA
Mitogen-activated protein kinase 14 (Homo sapiens), sequence (Q16539 whole entry): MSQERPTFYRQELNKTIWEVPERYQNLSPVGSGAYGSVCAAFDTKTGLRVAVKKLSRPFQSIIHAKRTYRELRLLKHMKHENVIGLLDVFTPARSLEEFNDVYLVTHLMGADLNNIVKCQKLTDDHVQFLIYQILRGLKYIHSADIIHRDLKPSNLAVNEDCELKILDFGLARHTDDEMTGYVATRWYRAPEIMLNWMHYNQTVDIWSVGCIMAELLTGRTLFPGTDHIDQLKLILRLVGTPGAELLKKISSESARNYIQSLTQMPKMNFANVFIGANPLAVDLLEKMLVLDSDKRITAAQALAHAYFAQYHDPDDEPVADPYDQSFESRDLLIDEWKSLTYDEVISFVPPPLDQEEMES
3-phosphoinositide-dependent protein kinase 1 (Homo sapiens), sequence (O15530 whole entry, looked up): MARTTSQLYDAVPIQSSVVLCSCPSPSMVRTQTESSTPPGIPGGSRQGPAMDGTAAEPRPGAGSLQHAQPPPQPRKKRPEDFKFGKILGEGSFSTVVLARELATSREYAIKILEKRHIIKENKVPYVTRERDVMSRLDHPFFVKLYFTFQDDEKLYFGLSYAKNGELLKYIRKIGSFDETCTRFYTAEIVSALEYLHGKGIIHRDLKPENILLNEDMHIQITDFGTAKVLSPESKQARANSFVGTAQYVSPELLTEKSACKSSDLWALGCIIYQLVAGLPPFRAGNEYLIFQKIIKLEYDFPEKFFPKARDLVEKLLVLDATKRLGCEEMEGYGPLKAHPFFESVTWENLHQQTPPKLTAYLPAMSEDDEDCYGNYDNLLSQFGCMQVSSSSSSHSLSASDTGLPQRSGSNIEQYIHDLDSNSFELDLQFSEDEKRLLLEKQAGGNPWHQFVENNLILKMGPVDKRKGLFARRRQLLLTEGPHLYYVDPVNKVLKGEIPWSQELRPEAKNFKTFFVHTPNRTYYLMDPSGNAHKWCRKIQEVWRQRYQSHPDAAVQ

In the case of `COC(=O)C(CO)NC(=O)[C@@H]1CCCN1c1nccc(Oc2cccc(C)c2)n1` (stereo not given in full), the inhibition in [1] came to 0%; in experiment [2], 0%; in experiment [3], 0%; in [4], 0%; in experiment [5], 7%; in experiment [6] it was 8%. Moreover, the inhibition in [7] was 1%; in experiment [8] it was 0%; in experiment [9] it was 0%; in experiment [10] it was 4%; in [11] it was 0%; in [12] it was 6%. For the same compound, the inhibition in experiment [13] stood at 0%; in [14], 5%; in experiment [15], 0%.

On to `Cc1cccc(N(C)c2cc(Nc3cccc(C(=O)NCCCn4ccnc4)c3)ncn2)c1`, for which the inhibition in experiment [1] was 15%; in [2] it was 0%; in [3], 0%; in [4], 100%; in experiment [5], 20%; in experiment [6] it was 22%. Besides, the inhibition amounted to 0% in experiment [7]; 0% in experiment [8]; 0% in [9]; 2% in experiment [10]; 7% in experiment [11]; 15% in experiment [12]. The inhibition in experiment [13] came out at 37%; in experiment [14] it was 26%; in experiment [15], 0%.

With `O=C(c1nc(SCc2ccc(Cl)cc2)n2ccccc12)N1CCN(c2ncnc3c2CN(Cc2ccccc2)CC3)CC1`, the inhibition in [1] turned out to be 0%; in experiment [2], 0%; in experiment [3] it was 0%; in experiment [4] it was 0%; in experiment [5] it was 5%; in [6] it was 1%. The inhibition in experiment [7] stood at 1%; in experiment [8] it was 0%; in experiment [9] it was 0%; in experiment [10], 4%; in [11] it was 0%; in experiment [12], 0%. Besides, the inhibition in experiment [13] was 7%; in experiment [14], 10%; in experiment [15], 0%.

`CN(CCc1ccccn1)C(=O)c1cccc(Nc2nccc(Nc3ccc4ncsc4c3)n2)c1`: the inhibition in experiment [1] worked out at 98%; in experiment [2] it was 72%; in experiment [3] it was 17%; in experiment [4] it was 23%; in experiment [5], 19%; in experiment [6] it was 53%. Moreover, the inhibition in [7] amounted to 1%; in [8] it was 0%; in experiment [9], 0%; in experiment [10] it was 27%; in experiment [11] it was 5%; in [12], 78%. For the same compound, the inhibition worked out at 91% in [13], 95% in experiment [14] and 0% in experiment [15].

On to `Cc1cc(C(=O)N2CCN(c3ncnc4c3CN(Cc3ccccc3)CC4)CC2)c(C)n1C`, for which the inhibition was determined as 0% in experiment [1]; 0% in [2]; 0% in experiment [3]; 0% in experiment [4]; 0% in experiment [5]; 3% in experiment [6]. The inhibition in experiment [7] is 0%; in experiment [8], 0%; in experiment [9], 0%; in experiment [10] it was 6%; in experiment [11], 0%; in [12], 0%. Besides, the inhibition in experiment [13] was 5%; in experiment [14], 0%; in [15] it was 0%.

Take `COc1cccc(Nc2cc(N3CCC[C@H]3C(=O)NCCN3CCCCC3)nc(N)n2)c1`: the inhibition in [1] stood at 0%; in experiment [2] it was 13%; in [3] it was 0%; in [4], 0%; in experiment [5], 0%; in [6], 3%. Moreover, the inhibition in experiment [7] was determined as 0%; in experiment [8] it was 0%; in experiment [9], 0%; in experiment [10], 2%; in [11], 5%; in experiment [12] it was 4%. The values for the inhibition in [13], in experiment [14] and in [15] were 8%, 5% and 0%, respectively.

Consider `Cc1cccc(N(C)c2cc(Nc3cccc(C(=O)NCc4ccncc4)c3)ncn2)c1`, for which the inhibition in experiment [1] was 13%; in [2] it was 0%; in experiment [3] it was 0%; in experiment [4], 100%; in experiment [5] it was 8%; in experiment [6], 21%. The inhibition in experiment [7] turned out to be 0%; in [8] it was 0%; in [9] it was 0%; in [10] it was 2%; in experiment [11], 0%; in experiment [12], 20%. Also, the inhibition was determined as 33% in experiment [13], 19% in experiment [14] and 0% in experiment [15].

Take `CN(C)CC(C)(C)CNC(=O)C1CCN(c2cc(N3CCOCC3)nc(N)n2)CC1`: the inhibition was found to be 0% in experiment [1]; 0% in experiment [2]; 0% in experiment [3]; 0% in [4]; 0% in experiment [5]; 1% in experiment [6]. Besides, the inhibition stood at 0% in [7]; 0% in experiment [8]; 0% in experiment [9]; 3% in experiment [10]; 0% in experiment [11]; 3% in [12]. Further, the results for the inhibition in [13], in experiment [14] and in [15] were 6%, 12% and 0%, respectively.

`Cc1cccc(N(C)c2cc(N3CCN(C(=O)Cc4c[nH]c5ccccc45)CC3)ncn2)c1`: the inhibition was determined as 0% in experiment [1]; 0% in [2]; 0% in [3]; 0% in [4]; 6% in [5]; 5% in experiment [6]. In addition, the inhibition in [7] came out at 0%; in [8], 0%; in experiment [9], 0%; in [10] it was 2%; in [11] it was 0%; in experiment [12], 5%. The inhibition was 1% in experiment [13], 3% in experiment [14] and 3% in experiment [15].

With `CC(=O)CCCCC(=O)N1CCN(c2nccc(Oc3cccc(C)c3)n2)CC1`, the inhibition is 0% in experiment [1]; 1% in experiment [2]; 0% in [3]; 0% in experiment [4]; 10% in experiment [5]; 11% in experiment [6]. Moreover, the inhibition was 1% in [7]; 0% in experiment [8]; 0% in [9]; 0% in [10]; 0% in experiment [11]; 4% in experiment [12]. For the same compound, the inhibition came to 4% in experiment [13], 14% in experiment [14] and 2% in experiment [15].

By inhibition is commonly meant the change of the read-out against control, counted positive when it falls.
